In experiment [1] the target is T1, EcSecA (Escherichia coli, UniProt P10408). Description: Ion-channel activity of SecA-liposomes in oocytes, EcSecA. It counts as biochemical, E. coli. The procedure, abridged: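 SecA reconstituted with liposomes, plus proOmpA, 2 mM ATP, 1 mM Mg(OAc)2 and varied test compound concentrations, was injected into Xenopus laevis oocytes (120 ng liposomes, 120 ng SecA, 14 ng proOmpA per 50 nl). Oocytes were held 3 hr at 23 C, then current was recorded by voltage clamp for 1 min. Net channel current came from inward and outward currents.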
T1 sequence (P10408 whole entry): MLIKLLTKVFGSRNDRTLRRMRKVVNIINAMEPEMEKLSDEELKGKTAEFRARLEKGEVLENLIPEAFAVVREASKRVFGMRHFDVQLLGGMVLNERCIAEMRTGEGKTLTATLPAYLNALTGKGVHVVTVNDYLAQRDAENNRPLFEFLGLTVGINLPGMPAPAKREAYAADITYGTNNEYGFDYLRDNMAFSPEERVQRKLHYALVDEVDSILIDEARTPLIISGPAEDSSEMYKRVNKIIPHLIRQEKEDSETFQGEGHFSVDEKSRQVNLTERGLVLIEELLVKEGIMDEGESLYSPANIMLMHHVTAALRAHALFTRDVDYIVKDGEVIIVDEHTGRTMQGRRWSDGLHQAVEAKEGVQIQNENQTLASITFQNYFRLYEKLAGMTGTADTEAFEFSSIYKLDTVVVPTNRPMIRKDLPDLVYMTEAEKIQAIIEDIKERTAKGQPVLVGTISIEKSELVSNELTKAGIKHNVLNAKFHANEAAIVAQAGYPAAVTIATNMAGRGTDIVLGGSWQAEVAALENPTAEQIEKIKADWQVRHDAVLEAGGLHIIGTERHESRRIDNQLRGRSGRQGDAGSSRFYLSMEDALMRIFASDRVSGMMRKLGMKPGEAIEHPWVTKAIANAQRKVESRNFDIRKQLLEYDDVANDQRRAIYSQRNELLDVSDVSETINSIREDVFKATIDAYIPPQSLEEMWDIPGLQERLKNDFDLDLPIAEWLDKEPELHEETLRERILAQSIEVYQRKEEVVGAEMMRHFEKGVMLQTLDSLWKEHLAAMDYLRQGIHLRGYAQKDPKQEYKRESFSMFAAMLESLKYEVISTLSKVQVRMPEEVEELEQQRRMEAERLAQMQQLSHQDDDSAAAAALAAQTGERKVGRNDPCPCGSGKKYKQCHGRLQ

Experiment [2] concerns S. aureus Mu50. Description: Bacteriostatic effect. In kind it is cell-based. The settings on record: for Fold more effective than vancomycin (MIC): S. aureus Mu50, vs vancomycin 8 μg/ml; for MIC: Staphylococcus aureus.
The next experiment relates to S. aureus Mu3. Description: Bacteriostatic effect. Conditions: Staphylococcus aureus, MU3, 16 h, read-out: Bacteriostatic effect, MIC, S. aureus Mu3. In kind it is cell-based.
The next experiment concerns S. aureus K1758 (NorA−). Description: Bacteriostatic effect. In kind it is cell-based. Conditions: Staphylococcus aureus, read-out: Bacteriostatic effect, MIC, NorA− K1758.
The next experiment addresses T2, SaSecA1 (Staphylococcus aureus, UniProt O06446).
T2 sequence (O06446 1-843): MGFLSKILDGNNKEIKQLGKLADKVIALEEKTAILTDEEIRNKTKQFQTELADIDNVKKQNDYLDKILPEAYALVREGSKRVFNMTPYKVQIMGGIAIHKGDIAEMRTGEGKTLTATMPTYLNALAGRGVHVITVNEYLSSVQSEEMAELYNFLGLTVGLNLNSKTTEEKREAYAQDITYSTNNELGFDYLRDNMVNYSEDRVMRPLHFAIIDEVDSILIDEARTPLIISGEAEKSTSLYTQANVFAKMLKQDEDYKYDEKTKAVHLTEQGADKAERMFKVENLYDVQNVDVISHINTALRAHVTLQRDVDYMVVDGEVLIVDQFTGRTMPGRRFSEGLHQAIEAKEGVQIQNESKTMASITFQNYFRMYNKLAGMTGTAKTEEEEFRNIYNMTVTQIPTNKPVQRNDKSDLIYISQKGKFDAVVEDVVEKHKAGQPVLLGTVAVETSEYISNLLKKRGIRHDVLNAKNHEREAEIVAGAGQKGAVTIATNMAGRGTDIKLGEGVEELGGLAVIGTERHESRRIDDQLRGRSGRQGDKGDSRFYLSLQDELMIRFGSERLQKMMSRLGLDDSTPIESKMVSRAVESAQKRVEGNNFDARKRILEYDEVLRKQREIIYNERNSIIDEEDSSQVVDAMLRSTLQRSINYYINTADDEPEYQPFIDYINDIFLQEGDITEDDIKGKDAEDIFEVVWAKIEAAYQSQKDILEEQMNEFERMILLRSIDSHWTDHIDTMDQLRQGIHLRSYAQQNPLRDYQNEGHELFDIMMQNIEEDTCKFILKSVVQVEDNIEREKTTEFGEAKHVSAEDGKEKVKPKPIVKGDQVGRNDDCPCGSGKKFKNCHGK
Description: Ion-channel activity of SecA-liposomes in oocytes, SaSecA1. It counts as biochemical.

Another experiment deals with S. aureus Newman. Description: Bacteriostatic effect. It counts as cell-based. Conditions: Staphylococcus aureus, 16 h, read-out: Bacteriostatic effect, MIC, S. aureus Newman.
Experiment [3] addresses T1, EcSecA. Description: In vitro translocation activity with SecA-liposomes. It counts as biochemical, E. coli. The settings on record: reconstituted SecA-only liposomes, proOmpA, immunoblots. The procedure, abridged:
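Reconstituted SecA-only liposomes (stored at −80 °C, frozen-thawed once), E. coli SecA and proOmpA added separately to translocation buffer before the reaction, with 12 μg liposomes per reaction and varied SecA amounts. Test compound at various concentrations; reaction at 37 °C for 45 min. proOmpA translocation efficiency read by immunoblot.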
Background: Immunoblotting shows a protein as a band on a membrane.

For another experiment, the system named is B. subtilis 168. Description: Bacteriostatic effect. It counts as cell-based. The settings on record: Bacillus subtilis, 168, 16 h, read-out: Bacteriostatic effect, MIC, B. subtilis 168.
The next experiment deals with S. aureus K2068 (MepA++). Description: Bacteriostatic effect. It counts as cell-based. The settings on record: Staphylococcus aureus, read-out: Bacteriostatic effect, MIC, MepA++ K2068.
Another experiment relates to E. coli NR698. Description: Bacteriostatic effect. It counts as cell-based. Conditions: Escherichia coli, NR698, 24 h, read-out: MIC, E. coli NR698.
For experiment [4], the system named is S. aureus Mu50. Description: Bactericidal effect. In kind it is cell-based. Conditions: at 50 μM, 2 hr treatment. The method in brief:
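S. aureus Mu50 cells in log phase (OD600 ≈ 0.5) were mixed with a range of test compound concentrations and shaken at 1,000 rpm at 37 °C for 2 hr. Cultures were serially diluted in LB broth, plated on LB agar and incubated at 37 °C overnight. Colony-forming units were counted, and the bactericidal effect was taken as the reduction in CFU.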

For experiment [5], the target named is T1, EcSecA. Description: Intrinsic ATPase activity of full EcSecA. It counts as biochemical, E. coli.
The subject of a further experiment is S. aureus K2908 (MepA−). Description: Bacteriostatic effect. In kind it is cell-based. Conditions: Staphylococcus aureus, read-out: Bacteriostatic effect, MIC, MepA− K2908.
Another experiment relates to S. aureus 6538. Description: Bacteriostatic effect. It counts as cell-based.
The next experiment deals with S. aureus K2361 (NorA++). Description: Bacteriostatic effect. In kind it is cell-based. Conditions: Staphylococcus aureus, read-out: Bacteriostatic effect, MIC, NorA++ K2361.
Another experiment concerns S. aureus N315. Description: Bacteriostatic effect. It counts as cell-based. The settings on record: Staphylococcus aureus, N315, 16 h, read-out: Bacteriostatic effect, MIC, S. aureus N315.
Another experiment has as its target EcSecAN68 (Escherichia coli, UniProt P10408). Description: biochemical. The arrangement: species or system E. coli.
The target of another experiment is BsSecA (Bacillus subtilis, UniProt P28366). Description: Ion-channel activity of SecA-liposomes in oocytes, BsSecA. It counts as biochemical. The procedure, abridged:
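Purified SecA was reconstituted into liposomes. After 3 hr at 23 C, ion current was recorded for 1 min by voltage clamp. Net inward/outward current gave channel opening.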

For the next experiment, the target named is SpSecA (Streptococcus pyogenes, UniProt Q99Y96). Description: Ion-channel activity of SecA-liposomes in oocytes, SpSecA. In kind it is biochemical.
SpSecA, sequence (Q99Y96 whole entry): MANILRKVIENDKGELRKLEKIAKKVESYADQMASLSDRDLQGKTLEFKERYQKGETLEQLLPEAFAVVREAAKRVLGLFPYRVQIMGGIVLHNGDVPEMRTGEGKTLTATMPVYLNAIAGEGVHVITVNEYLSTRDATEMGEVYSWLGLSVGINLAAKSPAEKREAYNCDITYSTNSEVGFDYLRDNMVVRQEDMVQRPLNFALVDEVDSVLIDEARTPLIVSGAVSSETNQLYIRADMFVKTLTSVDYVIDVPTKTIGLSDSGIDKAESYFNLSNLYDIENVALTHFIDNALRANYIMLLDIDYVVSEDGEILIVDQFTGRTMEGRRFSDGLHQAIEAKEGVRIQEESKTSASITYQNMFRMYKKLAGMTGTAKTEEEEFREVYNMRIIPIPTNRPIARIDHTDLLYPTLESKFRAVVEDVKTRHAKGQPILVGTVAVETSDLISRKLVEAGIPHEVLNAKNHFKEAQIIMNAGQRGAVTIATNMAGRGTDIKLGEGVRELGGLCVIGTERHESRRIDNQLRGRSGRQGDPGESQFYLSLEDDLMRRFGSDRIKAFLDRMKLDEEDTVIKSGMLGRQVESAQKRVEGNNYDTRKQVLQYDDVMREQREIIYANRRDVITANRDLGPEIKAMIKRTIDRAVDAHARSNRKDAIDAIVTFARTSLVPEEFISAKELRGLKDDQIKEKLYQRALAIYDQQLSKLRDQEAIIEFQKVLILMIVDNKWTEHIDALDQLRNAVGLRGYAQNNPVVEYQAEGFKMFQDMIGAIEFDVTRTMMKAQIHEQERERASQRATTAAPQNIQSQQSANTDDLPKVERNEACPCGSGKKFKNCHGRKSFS
For another experiment, the target named is BaSecA1 (Bacillus anthracis, UniProt Q81X26). Description: biochemical. More on the design: species or system B. anthracis.
BaSecA1, sequence (Q81X26 whole entry, looked up): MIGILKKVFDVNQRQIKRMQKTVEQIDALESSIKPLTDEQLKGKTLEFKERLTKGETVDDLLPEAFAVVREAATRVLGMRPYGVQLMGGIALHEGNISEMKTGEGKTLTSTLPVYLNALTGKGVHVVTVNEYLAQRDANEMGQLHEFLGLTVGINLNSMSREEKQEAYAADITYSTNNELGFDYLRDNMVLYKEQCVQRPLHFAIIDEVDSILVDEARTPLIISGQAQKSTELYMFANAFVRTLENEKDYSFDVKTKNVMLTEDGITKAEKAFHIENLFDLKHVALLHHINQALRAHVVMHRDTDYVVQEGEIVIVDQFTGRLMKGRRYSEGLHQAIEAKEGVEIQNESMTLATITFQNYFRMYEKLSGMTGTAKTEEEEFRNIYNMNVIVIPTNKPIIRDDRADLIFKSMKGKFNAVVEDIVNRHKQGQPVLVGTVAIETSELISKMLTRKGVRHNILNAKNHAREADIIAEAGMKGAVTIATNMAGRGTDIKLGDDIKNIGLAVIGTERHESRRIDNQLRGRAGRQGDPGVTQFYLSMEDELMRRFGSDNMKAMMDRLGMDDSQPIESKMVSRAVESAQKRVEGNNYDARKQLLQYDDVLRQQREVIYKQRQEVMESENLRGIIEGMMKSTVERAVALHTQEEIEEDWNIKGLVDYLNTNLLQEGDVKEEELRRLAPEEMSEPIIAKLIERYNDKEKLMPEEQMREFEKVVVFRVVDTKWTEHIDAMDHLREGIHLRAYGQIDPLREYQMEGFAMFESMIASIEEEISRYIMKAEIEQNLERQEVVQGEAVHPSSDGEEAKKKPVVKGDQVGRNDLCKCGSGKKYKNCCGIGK
[6] abbreviates: MRSA, read-out: MIC, S. aureus Mu50.
Setting [7] is: MU50, 16 h, read-out: Bacteriostatic effect, MIC, S. aureus Mu50.
[8] abbreviates: Staphylococcus aureus, 6538, 16 h, read-out: Bacteriostatic effect, MIC, S. aureus 6538.
The mark [9] stands for this setting: Staphylococcus aureus, 6538, 24 h, read-out: MIC, S. aureus 6538.

Structures are written as SMILES. pIC50: −log10 of the molar value. ≈ marks a conversion by molar mass, not a printed value. Where two headings read alike, the source gives them in different places.

By MIC is commonly meant the lowest concentration found to suppress growth. As a reminder, the pIC50 is the IC50 on a negative log10 scale, so that one unit is a factor of ten. Read a low pIC50 as a large IC50.

BsSecA, sequence (P28366 whole entry): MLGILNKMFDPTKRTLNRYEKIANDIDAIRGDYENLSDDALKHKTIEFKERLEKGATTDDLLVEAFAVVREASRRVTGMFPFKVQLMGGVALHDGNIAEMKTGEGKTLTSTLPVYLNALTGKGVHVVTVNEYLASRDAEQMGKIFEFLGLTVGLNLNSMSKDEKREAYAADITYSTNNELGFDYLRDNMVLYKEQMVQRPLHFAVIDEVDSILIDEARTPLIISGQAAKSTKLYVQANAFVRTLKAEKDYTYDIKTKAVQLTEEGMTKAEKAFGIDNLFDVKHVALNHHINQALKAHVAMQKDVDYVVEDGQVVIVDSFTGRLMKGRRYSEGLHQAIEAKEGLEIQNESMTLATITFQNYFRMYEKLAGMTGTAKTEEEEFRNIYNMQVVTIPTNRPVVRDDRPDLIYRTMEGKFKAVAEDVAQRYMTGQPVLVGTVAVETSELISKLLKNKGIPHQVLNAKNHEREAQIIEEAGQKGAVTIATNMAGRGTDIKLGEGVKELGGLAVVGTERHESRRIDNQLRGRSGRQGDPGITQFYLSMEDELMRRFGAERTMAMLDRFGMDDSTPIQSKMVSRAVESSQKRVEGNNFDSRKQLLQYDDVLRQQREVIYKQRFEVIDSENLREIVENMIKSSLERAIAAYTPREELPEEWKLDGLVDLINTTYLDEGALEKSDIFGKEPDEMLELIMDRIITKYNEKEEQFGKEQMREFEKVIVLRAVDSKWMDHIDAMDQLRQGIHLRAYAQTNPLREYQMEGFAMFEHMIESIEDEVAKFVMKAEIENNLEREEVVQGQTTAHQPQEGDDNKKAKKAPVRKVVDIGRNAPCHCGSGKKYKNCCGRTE
EcSecAN68, sequence (P10408 1-610): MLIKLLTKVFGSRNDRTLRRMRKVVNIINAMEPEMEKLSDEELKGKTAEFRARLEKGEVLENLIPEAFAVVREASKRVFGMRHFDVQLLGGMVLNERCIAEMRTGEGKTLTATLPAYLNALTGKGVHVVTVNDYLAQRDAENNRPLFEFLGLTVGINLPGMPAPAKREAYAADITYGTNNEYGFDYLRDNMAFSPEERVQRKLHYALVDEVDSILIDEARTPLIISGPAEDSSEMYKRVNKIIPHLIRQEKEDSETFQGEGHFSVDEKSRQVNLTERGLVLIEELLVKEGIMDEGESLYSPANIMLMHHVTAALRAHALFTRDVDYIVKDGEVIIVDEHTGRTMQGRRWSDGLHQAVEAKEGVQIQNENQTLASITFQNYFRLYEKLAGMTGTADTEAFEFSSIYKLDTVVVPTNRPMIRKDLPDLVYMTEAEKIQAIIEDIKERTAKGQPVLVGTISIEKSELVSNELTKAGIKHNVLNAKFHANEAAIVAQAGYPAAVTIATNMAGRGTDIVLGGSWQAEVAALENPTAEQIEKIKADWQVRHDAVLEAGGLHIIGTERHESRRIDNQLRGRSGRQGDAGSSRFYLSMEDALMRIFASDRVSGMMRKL

Take `CSc1nc(Cl)cc(Sc2nnc(-c3cc(C(F)(F)F)cc(C(F)(F)F)c3)[nH]2)n1` [Compound 7b, 4-((5-(3,5-Bis(trifluoromethyl)phenyl)-4H-1,2,4-triazol-3-yl)thio)-6-chloro-2-(methylthio)pyrimidine]: the “Mode of inhibition, SecA-liposome channel activity, EcSecA” value on EcSecA [1] (inhibition kinetics, Figure 4) was “non-competitive inhibitor”. Moreover, in the experiment with S. aureus Mu50 [2], the “Fold more effective than vancomycin (MIC)” value was 10 fold. For the same compound, the MIC with S. aureus Mu50 [2] (setting [6]) turned out to be 0.75 µg/mL; with S. aureus Mu50 [2] (setting [7]), 1.6 µM; in the experiment on S. aureus Mu3, 3.1 µM (≈ 1.46 µg/mL); with S. aureus K1758 (NorA−), 3.1 µM (≈ 1.46 µg/mL); in the experiment with S. aureus Newman it was 1.6 µM (≈ 0.755 µg/mL); with B. subtilis 168, 1.6 µM (≈ 0.755 µg/mL). Further, the MIC in the experiment with S. aureus K2068 (MepA++) is 3.1 µM (≈ 1.46 µg/mL); in the experiment on E. coli NR698, 4.7 µM (≈ 2.22 µg/mL); in the experiment on S. aureus K2908 (MepA−), 2.1 µM (≈ 0.991 µg/mL); in the experiment with S. aureus 6538 (setting [8]), 3.1 µM (≈ 1.46 µg/mL); in the experiment on S. aureus 6538 (setting [9]), 3.1 µM (≈ 1.46 µg/mL); in the experiment with S. aureus K2361 (NorA++), 3.1 µM (≈ 1.46 µg/mL). Moreover, the MIC with S. aureus N315 was found to be 0.8 µM (≈ 0.377 µg/mL). In addition, at SaSecA1 (inhibition kinetics, Figure 4), the “Mode of inhibition, SecA-liposome channel activity, SaSecA” value was “non-competitive inhibitor”. In addition, the negative-log IC50 (pIC50) is 5.70 at EcSecA [3] and below 3.70 against EcSecA [5]. The “Decrease of CFU of S. aureus Mu50” value in the experiment with S. aureus Mu50 [4] came out at 2 log units.

On to `FC(F)(F)c1cc(-c2nnc(Sc3cc(Cl)nc(Sc4ccccc4)n3)[nH]2)cc(C(F)(F)F)c1` [Compound 12a, 4-((5-(3,5-Bis(trifluoromethyl)phenyl)-4H-1,2,4-triazol-3-yl)thio)-6-chloro-2-(phenylthio) Pyrimidine], for which the pIC50 was 5.89 against EcSecA [1]; 6.00 against SaSecA1; 4.70 on EcSecAN68; 5.64 at BsSecA; 5.32 on EcSecA [3]; 5.89 against SpSecA. For the same compound, the values for the pIC50 against EcSecA [5] and at BaSecA1 were below 3.70 and 6.00, respectively. For the same compound, the “Fold more effective than vancomycin (MIC)” value with S. aureus Mu50 [2] came out at 18 fold. For the same compound, the MIC was 0.43 µg/mL with S. aureus Mu50 [2] (setting [6]); 0.8 µM in the experiment on S. aureus Mu50 [2] (setting [7]); 1.6 µM (≈ 0.854 µg/mL) with S. aureus Mu3; 1.6 µM (≈ 0.854 µg/mL) in the experiment on S. aureus K1758 (NorA−); 0.8 µM (≈ 0.427 µg/mL) in the experiment with B. subtilis 168; 1.3 µM (≈ 0.694 µg/mL) in the experiment with S. aureus K2068 (MepA++). The MIC turned out to be 3.1 µM (≈ 1.66 µg/mL) in the experiment with E. coli NR698; 1 µM (≈ 0.534 µg/mL) in the experiment on S. aureus K2908 (MepA−); 1.8 µM (≈ 0.961 µg/mL) in the experiment with S. aureus 6538 (setting [8]); 1.8 µM (≈ 0.961 µg/mL) with S. aureus 6538 (setting [9]); 1.8 µM (≈ 0.961 µg/mL) in the experiment with S. aureus K2361 (NorA++); 0.8 µM (≈ 0.427 µg/mL) in the experiment with S. aureus N315.
